Measured values taken from ChEMBL document CHEMBL4610022, “Imidazolidine-2,4,5- and pirimidine-2,4,6-triones - New primary pharmacophore for soluble epoxide hydrolase inhibitors with enhanced water solubility” (Bioorg Med Chem Lett, 2020).
≈ marks a conversion by molar mass, not a printed value.

How the values were obtained:
[1] = molecular target: T1, Bifunctional epoxide hydrolase 2 (Homo sapiens, UniProt P34913); assay: Inhibition of human soluble epoxide hydrolase using cyano(2methoxy naphthalen-6-yl)methyl trans-(3-phenyloxyran-2-yl)methylcarbonate as substrate preincubated for 5 mins followed by substrate addition and measured after 10 mins by fluorescence based assay
T1 sequence (P34913 whole entry): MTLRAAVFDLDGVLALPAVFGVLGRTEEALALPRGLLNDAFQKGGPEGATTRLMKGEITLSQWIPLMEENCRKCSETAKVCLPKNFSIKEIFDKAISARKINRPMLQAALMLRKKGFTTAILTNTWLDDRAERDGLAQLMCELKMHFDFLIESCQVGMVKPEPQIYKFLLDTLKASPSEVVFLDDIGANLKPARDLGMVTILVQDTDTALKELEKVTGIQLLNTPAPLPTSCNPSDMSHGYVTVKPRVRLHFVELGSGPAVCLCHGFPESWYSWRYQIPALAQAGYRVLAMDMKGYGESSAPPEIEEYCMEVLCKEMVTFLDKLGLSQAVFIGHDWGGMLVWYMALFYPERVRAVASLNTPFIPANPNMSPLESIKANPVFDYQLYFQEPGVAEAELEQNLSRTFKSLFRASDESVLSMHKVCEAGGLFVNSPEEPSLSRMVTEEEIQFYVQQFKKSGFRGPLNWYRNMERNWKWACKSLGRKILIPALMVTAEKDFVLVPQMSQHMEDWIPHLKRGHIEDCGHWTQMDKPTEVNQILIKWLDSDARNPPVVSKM
Outline: (§1)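 Kinetic fluorescent read-out of sEH activity; each reported value is the mean of three separate experiments.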

[2] = Solubility of compound in pH 7.4 sodium phosphate buffer; format: physicochemical
Outline: (§2)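 Solubility measured in 0.1 M sodium phosphate buffer, pH 7.4, containing 1% DMSO.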

[3] = molecular target: T1, Bifunctional epoxide hydrolase 2; assay: Inhibition of human soluble epoxide hydrolase by kinetic fluorescent assay; outline: as §1
[4] = Aqueous solubility of compound; format: physicochemical; outline: as §2

Compound O=C(NC12CC3CC(CC(Cl)(C3)C1)C2)N[C@H]1CC[C@H](Oc2ccc(C(=O)O)cc2)CC1 has an IC50 [1] of 0.4 nM and a solubility [2] of 500 µM (≈ 223 µg/mL).
Compound O=C(NCCCCCCCCNC(=O)NCCC12CC3CC(CC(C3)C1)C2)NCCC12CC3CC(CC(C3)C1)C2 has an IC50 [1] of 1.5 nM and a solubility [2] of 75 µM (≈ 41.6 µg/mL).
Work on CC(N1C(=O)C(=O)N(c2ccccc2F)C1=O)C12CC3CC(CC(C3)C1)C2 (stereo not given) yielded an IC50 [3] of 466 nM and a solubility [2] of 900 µM (≈ 333 µg/mL).
With O=C(NCCN(CCNC(=O)NCC12CC3CC(CC(C3)C1)C2)CCNC(=O)NCC12CC3CC(CC(C3)C1)C2)NCC12CC3CC(CC(C3)C1)C2 the IC50 [3] was 6.7 nM and the solubility [2] was 70 µM (≈ 50.4 µg/mL).
With O=C1C(=O)N(C23CC4CC(CC(C4)C2)C3)C(=O)N1CCCCCCN1C(=O)C(=O)N(C23CC4CC(CC(C4)C2)C3)C1=O the IC50 [3] was 1.6 nM and the solubility [2] was 120 µM (≈ 69.4 µg/mL).
For O=C(Nc1ccc(OC(F)(F)F)cc1)N[C@H]1CC[C@H](Oc2ccc(C(=O)O)cc2)CC1, the solubility [4] was 5 µM (≈ 2.19 µg/mL).
O=C1C(=O)N(C23CC4CC(CC(C4)C2)C3)C(=O)N1CCCCCCCCN1C(=O)C(=O)N(C23CC4CC(CC(C4)C2)C3)C1=O gave an IC50 [3] of 3.8 nM and a solubility [2] of 110 µM (≈ 66.7 µg/mL).
Work on O=C(NCC12CC3CC(CC(C3)C1)C2)Nc1ccccc1F yielded an IC50 [3] of 0.7 nM and a solubility [2] of 65 µM (≈ 19.7 µg/mL).
Compound O=C(O)c1ccc(O[C@H]2CC[C@H](N3C(=O)C(=O)N(C45CC6CC(CC(Cl)(C6)C4)C5)C3=O)CC2)cc1 has an IC50 [3] of 0.4 nM and a solubility [2] of 250 µM (≈ 125 µg/mL).
Compound CCC(CC12CC3CC(CC(C3)C1)C2)NC(=O)NC12CC3CC(C)(C1)C[C@@](C)(C3)C2 (stereo not given in full) has an IC50 [1] of 13.8 nM and a solubility [2] of 40 µM (≈ 16.5 µg/mL).
O=C(Nc1ccccc1F)NC1C2CC3CC(C2)CC1C3 (stereo not given) gave an IC50 [3] of 1 nM and a solubility [2] of 85 µM (≈ 24.5 µg/mL).
For O=C1C(=O)N(CCC23CC4CC(CC(C4)C2)C3)C(=O)N1CCCCCCCCN1C(=O)C(=O)N(CCC23CC4CC(CC(C4)C2)C3)C1=O, the IC50 [3] was 438 nM and the solubility [2] was 600 µM (≈ 398 µg/mL).
For O=C(O)c1ccc(O[C@H]2CC[C@H](N3C(=O)C(=O)N(C4CCCCCC4)C3=O)CC2)cc1, the IC50 [3] was 86.8 nM and the solubility [2] was 280 µM (≈ 120 µg/mL).
For O=C(NC12CC3CC(C1)C(=O)C(C3)C2)NC12CC3CC(C1)C(=O)C(C3)C2, the IC50 [3] was 12 nM and the solubility [2] was 1750 µM (≈ 624 µg/mL).
O=C(O)c1ccc(O[C@H]2CC[C@H](N3C(=O)C(=O)N(c4ccc(OC(F)(F)F)cc4)C3=O)CC2)cc1 showed an IC50 [3] of 7.7 nM and a solubility [2] of 210 µM (≈ 103 µg/mL).
In the case of CC(NC(=O)Nc1ccccc1F)C12CC3CC(CC(C3)C1)C2 (stereo not given), the solubility [2] is reported as 55 µM (≈ 17.4 µg/mL).
With O=C(Nc1ccc(C23CC4CC(CC(C4)C2)C3)cc1)Nc1ccccc1F the solubility [2] was 85 µM (≈ 31 µg/mL).
Compound O=C(NCCCCCCNC(=O)NCCC12CC3CC(CC(C3)C1)C2)NCCC12CC3CC(CC(C3)C1)C2 has an IC50 [1] of 0.8 nM and a solubility [2] of 80 µM (≈ 42.1 µg/mL).
With O=C1C(=O)N(CC23CC4CC(CC(C4)C2)C3)C(=O)N1CCN(CCN1C(=O)C(=O)N(CC23CC4CC(CC(C4)C2)C3)C1=O)CCN1C(=O)C(=O)N(CC23CC4CC(CC(C4)C2)C3)C1=O the IC50 [3] was 80.3 nM and the solubility [2] was 650 µM (≈ 573 µg/mL).
O=C1C(=O)N(c2ccccc2F)C(=O)N1c1ccc(C23CC4CC(CC(C4)C2)C3)cc1 gave an IC50 [3] of 160 nM and a solubility [2] of 250 µM (≈ 105 µg/mL).
In the case of O=C1C(=O)N(c2ccccc2F)C(=O)N1CC12CC3CC(CC(C3)C1)C2, the IC50 [3] is reported as 311 nM and the solubility [2] is reported as 350 µM (≈ 125 µg/mL).
Compound CCC(CC12CC3CC(CC(C3)C1)C2)N1C(=O)C(=O)N(CCCCCCCCN2C(=O)C(=O)N(C(CC)CC34CC5CC(CC(C5)C3)C4)C2=O)C1=O (stereo not given) has an IC50 [3] of 650 nM and a solubility [2] of 100 µM (≈ 71.9 µg/mL).
Compound CC12CC3CC(C)(C1)CC(NC(=O)Nc1ccccc1F)(C3)C2 has an IC50 [3] of 3.6 nM and a solubility [2] of 65 µM (≈ 20.6 µg/mL).
For O=C1C(=O)N(CCC23CC4CC(CC(C4)C2)C3)C(=O)N1CCCCN1C(=O)C(=O)N(CCC23CC4CC(CC(C4)C2)C3)C1=O, the IC50 [3] was 294 nM and the solubility [2] was 900 µM (≈ 546 µg/mL).
In the case of O=C(NC1CCCCCC1)N[C@H]1CC[C@H](Oc2ccc(C(=O)O)cc2)CC1, the IC50 [3] is reported as 4.5 nM and the solubility [2] is reported as 100 µM (≈ 37.4 µg/mL).
In the case of CC12CC3CC(C)(C1)CC(N1C(=O)C(=O)N(C4C5CC6CC(C5)CC4C6)C1=O)(C3)C2 (stereo not given), the IC50 [3] is reported as 22.8 nM and the solubility [2] is reported as 100 µM (≈ 41.1 µg/mL).
With CCC(CC12CC3CC(CC(C3)C1)C2)N1C(=O)C(=O)N(C23CC4CC(C)(C2)C[C@@](C)(C4)C3)C1=O (stereo not given in full) the IC50 [3] was 216 nM and the solubility [2] was 100 µM (≈ 46.7 µg/mL).
For O=C(NCCCCNC(=O)NCCC12CC3CC(CC(C3)C1)C2)NCCC12CC3CC(CC(C3)C1)C2, the IC50 [1] was 3.4 nM and the solubility [2] was 100 µM (≈ 49.9 µg/mL).
CCC(CC12CC3CC(CC(C3)C1)C2)N1C(=O)C(=O)N(CCCCN2C(=O)C(=O)N(C(CC)CC34CC5CC(CC(C5)C3)C4)C2=O)C1=O (stereo not given) gave an IC50 [3] of 8.4 nM and a solubility [2] of 90 µM (≈ 59.7 µg/mL).
In the case of CC12CC3CC(C)(C1)CC(NC(=O)NC1C4CC5CC(C4)CC1C5)(C3)C2 (stereo not given), the IC50 [1] is reported as 9.6 nM and the solubility [2] is reported as 20 µM (≈ 7.13 µg/mL).
With CC12CC3CC(C)(C1)CC(N1C(=O)C(=O)N(c4ccccc4F)C1=O)(C3)C2 the IC50 [3] was 371 nM and the solubility [2] was 200 µM (≈ 74.1 µg/mL).
Work on O=C1C2CC3CC1CC(N1C(=O)C(=O)N(C45CC6CC(C4)C(=O)C(C6)C5)C1=O)(C3)C2 yielded an IC50 [3] of 8420 nM and a solubility [2] of 150 µM (≈ 61.6 µg/mL).
With O=C1C(=O)N(C2C3CC4CC(C3)CC2C4)C(=O)N1c1ccccc1F (stereo not given) the IC50 [3] was 6130 nM and the solubility [2] was 250 µM (≈ 85.6 µg/mL).
For O=C1C(=O)N(CCC23CC4CC(CC(C4)C2)C3)C(=O)N1CCCCCCN1C(=O)C(=O)N(CCC23CC4CC(CC(C4)C2)C3)C1=O, the IC50 [3] was 92 nM and the solubility [2] was 1300 µM (≈ 825 µg/mL).
